The test system of assay [1] is U-937. Put plainly: Cytotoxicity against human U937 cells after 48 hrs by trypan blue assay. Type of assay: functional. Conditions: U-937, 48 h. The procedure, abridged:
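U-937 cells in exponential growth seeded at 10⁵ cells/mL RPMI 1640, exposed to coumarin 0.15 µM to 2.0 mM or 0.0001% (v/v) DMSO vehicle for 48 h at 5% CO₂. Viable cells counted by trypan blue exclusion (0.4%, 5 min) in a hemocytometer. CC50 from sigmoidal dose-response fit; quadruplicate, at least four independent experiments.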

Assay [2] concerns U-937. Put plainly: Growth inhibition of human U937 cells assessed as [3H]5-methyl thymidine incorporation after 48 hrs by liquid scintillation counting. The format is functional, cell-based. In a few lines: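 Exponentially growing U-937 cells (10⁴ per well in RPMI 1640) exposed to coumarins up to 2.0 mM or 0.0001% (v/v) DMSO for 48 h. 0.5 µCi [³H]5-methyl thymidine added 12 h before the end. Cells harvested, incorporation read by liquid scintillation counting as % of DMSO control. IC50 from sigmoidal dose-response fit; quadruplicate, at least four independent experiments.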
In general terms: Uptake of a labelled nucleoside into DNA is a usual measure of proliferation.

Assay [3] deals with U-937. Put plainly: Induction of human U937 cell differentiation assessed as expression of CD88 receptor at 25 uM after 2 days. Type of assay: functional, cell-based. In a few lines: (§1)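 CD88 read-out as C5a-evoked Ca²⁺ release: U-937 cells (1 × 10⁶/mL) treated 48 h with 5, 25 or 50 µM compound, 400 µM dbcAMP or 0.0001% DMSO. Loaded with 2 µM Fura 2-AM in BSS pH 7.5, 30 min, 37 °C, then 2 × 10⁶ cells/mL. F340/F380 (emission 505 nm) recorded for 8 min at 37 °C with rhC5a or ATP injection. Calibrated with Triton X-100/EGTA; ≥3 experiments.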

Assay [4] deals with U-937. Put plainly: Induction of human U937 cell differentiation assessed as expression of CD11b levels at 50 uM after 72 hrs relative to control. Type of assay: functional, cell-based. In a few lines:
(§2)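 U-937 cells (2 × 10⁵/mL) treated 72 h with 25 or 50 µM compound, 400 µM dbcAMP (positive control) or 0.0001% (v/v) DMSO. Washed in PBS, stained with saturating PE anti-CD11b or isotype control, 4 °C, 30 min. Analysed by flow cytometry, ≥5000 events; CD11b relative to DMSO control (=1); n = 3.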

Assay [5] has as its system U-937. Put plainly: Induction of human U937 cell differentiation assessed as burst oxidative capacity at 50 uM after 72 hrs by NBT reduction assay relative to control. Type of assay: functional, cell-based. In a few lines:
(§3)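 NBT reduction: U-937 cells (2 × 10⁵/mL) treated 72 h with 25 or 50 µM compound, 1 µM ATRA (positive control) or 0.0001% (v/v) DMSO. Washed, then incubated in RPMI containing 1 mg/mL NBT and 1 µg/mL PMA for 30 min at 37 °C. Formazan dissolved in DMSO, A570 read relative to DMSO control (=1); n = 3.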

Assay [6] deals with U-937. The assay can be described thus: Growth inhibition of human U937 cells assessed as cell proliferation after 72 hrs. The format is functional, cell-based. The following applies: TDE = time-dependent effect. In a few lines:
(§4)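 U-937 cells seeded at 10⁵ cells/mL and treated with 25 or 50 µM compound, 400 µM dbcAMP (positive control) or 0.0001% (v/v) DMSO for up to 72 h (sampled at 24, 48, 72 h). Cell number counted on a Coulter Z-1, with density kept ≤1 × 10⁶ cells/mL. Expressed as % of DMSO control; n = 3.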

Assay [7] deals with U-937. Put plainly: Induction of human U937 cell differentiation assessed as increase in rhC5a-stimulated intracellular calcium at 25 uM after 2 days. The format is functional, cell-based. The procedure, abridged:
as §1

For assay [8], the system named is U-937. The assay can be described thus: Induction of human U937 cell differentiation assessed as expression of CD88 receptor at 50 uM after 2 days. Type of assay: functional, cell-based. The procedure, abridged:
as §1

For assay [9], the system named is U-937. Put plainly: Induction of human U937 cell differentiation assessed as burst oxidative capacity at 25 uM after 72 hrs by NBT reduction assay relative to control. The format is functional, cell-based. In a few lines: as §3
For assay [10], the system named is U-937. Put plainly: Induction of human U937 cell differentiation assessed as expression of CD11b levels at 25 uM after 72 hrs relative to control. The format is functional, cell-based. The procedure, abridged:
as §2

Assay [11] concerns U-937. Put plainly: Induction of human U937 cell differentiation assessed as increase in rhC5a-stimulated intracellular calcium at 50 uM after 2 days. The format is functional, cell-based. In a few lines:
as §1
(Calcium assays in cells follow changes in intracellular calcium, usually with a dye or a luminescent sensor.)

Assay [12] relates to U-937. The assay can be described thus: Growth inhibition of human U937 cells assessed as proliferation at 50 uM after 72 hrs. Conditions: U-937, 72 h, read-out: Activity. Type of assay: functional. The procedure, abridged: as §4
The test system of assay [13] is U-937. The assay can be described thus: Induction of human U937 cell differentiation assessed as expression of CD88 receptor at 5 uM after 2 days. The format is functional, cell-based. In a few lines: as §1

Activity calls are given as the source filed them. The rule behind the calls is not given here.

For `O=c1ccc2cc3c(cc2o1)OCO3` [AYAPIN], the CC50 in the assay with U-937 [1] is > 2000 µM. Moreover, the IC50 with U-937 [2] is > 400 µM.
For `CC(C)=CCOc1c2c(cc3oc(=O)ccc13)OCO2` the same measures were 266 µM and 3.5 µM.
With `COc1cc(OC)c2ccc(=O)oc2c1OC`, in the assay on U-937 [1], the CC50 was > 2000 µM. In the assay on U-937 [2], the IC50 was > 400 µM.
Regarding `COC(C)(C)C(O)COc1c2c(cc3oc(=O)ccc13)OCO2` (configuration not stated), the Activity entry in the assay on U-937 [3] is “Agonist”. In addition, the result with U-937 [4], in the assay with U-937 [10] and in the assay on U-937 [13] was inactive. Moreover, the result in the assay on U-937 [5], in the assay on U-937 [7], with U-937 [8], in the assay with U-937 [9] and in the assay with U-937 [11] was Active. Moreover, in the assay with U-937 [6], the “growth inhibition (GI)” value was “tde”. The compound also displayed a CC50 in the assay on U-937 [1] of 365 µM. Also, the growth at 50 µM in the assay on U-937 [12] worked out at 62.5%. The IC50 in the assay on U-937 [2] amounted to 25.3 µM.
`O=c1ccc2ccccc2o1` [COUMARIN]: in the assay on U-937 [1], the CC50 is > 2000 µM. Further, in the assay with U-937 [2], the IC50 is > 400 µM.
For `COc1c2c(cc3ccc(=O)oc13)OCO2`, in that order: > 2000 µM and > 400 µM.
On to `O=c1ccc2c(F)c3c(cc2o1)OCO3`, for which, in the assay on U-937 [1], the CC50 is > 2000 µM. The IC50 in the assay on U-937 [2] was > 400 µM.
In the case of `O=c1ccc2ccc3c(c2o1)OCO3`, in the assay on U-937 [1], the half-maximal cytotoxic concentration (CC50) was > 2000 µM. The IC50 with U-937 [2] is > 400 µM.
Compound `CC(C)(Cl)C(O)COc1c2c(cc3oc(=O)ccc13)OCO2` (configuration not stated) gave a CC50 in the assay with U-937 [1] of 567 µM. For the same compound, the IC50 in the assay with U-937 [2] came to 227 µM.
For `COc1cc(OC)c2ccc(=O)oc2c1OCC=C(C)C` [ARTANIN] the same measures were 535 µM and 177 µM.
For `COc1cc2ccc(=O)oc2cc1OCC=C(C)C` [PRENYLETIN 6-METHYL ETHER] the same measures were 799 µM and > 400 µM.
As to `COc1cc(OC)c2ccc(=O)oc2c1O` [LEPTODACTYLONE], in the assay on U-937 [1], the CC50 was > 2000 µM. Moreover, the IC50 in the assay on U-937 [2] is > 400 µM.
For `C=C(C)C(O)COc1cc2oc(=O)ccc2cc1OC` (configuration not stated), the CC50 with U-937 [1] is 704 µM. Further, in the assay on U-937 [2], the IC50 was > 400 µM.
For `COc1c2c(c(OC)c3oc(=O)ccc13)OCO2`, in that order: > 2000 µM and > 400 µM.
For `CC(C)=CCOc1cc2oc(=O)ccc2cc1O` [PRENYLETIN], in that order: 820 µM and > 400 µM.
In the assay on U-937 [1], `COc1c2c(cc3oc(=O)ccc13)OCO2` gave a CC50 of 252 µM. Also, the concentration for half-maximal inhibition (IC50) with U-937 [2] was determined as 2.2 µM.
For `O=c1ccc2c(Br)c3c(cc2o1)OCO3`, in that order: > 2000 µM and > 400 µM.
With `CC1(C)OC1COc1c2c(cc3oc(=O)ccc13)OCO2` (configuration not stated), the CC50 in the assay on U-937 [1] amounted to 899 µM. Further, in the assay with U-937 [2], the IC50 was > 400 µM.
For `COc1cc2oc(=O)ccc2c(OC)c1OC` [5,6,7-TRIMETHOXYCOUMARIN] the same measures were 790 µM and 182 µM.
For `COc1cc2oc(=O)ccc2c(OC)c1O` [FRAXINOL], in that order: > 2000 µM and > 400 µM.
Consider `CC(C)(O)C(O)COc1c2c(cc3oc(=O)ccc13)OCO2` (configuration not stated), for which the result with U-937 [4] and in the assay with U-937 [13] was inactive. Also, in the assay with U-937 [6], the “growth inhibition (GI)” value was “tde”. Further, the outcome with U-937 [8], with U-937 [9] and in the assay with U-937 [11] was Active. In addition, in the assay with U-937 [1], it took 420 µM to reach half-maximal cytotoxicity (CC50). In addition, the growth at 50 µM in the assay on U-937 [12] came out at 38%. The IC50 in the assay with U-937 [2] turned out to be 192 µM.
Turning to `O=c1ccc2c(O)c3c(cc2o1)OCO3`, the 50% cytotoxic concentration (CC50) with U-937 [1] is > 2000 µM. In the assay with U-937 [2], the IC50 was determined as 255 µM.

One may read the CC50 as the concentration that lowers cell viability or growth by half. As a reminder, the IC50 is the concentration that inhibits the measured activity by half.

For the origin of these results see ChEMBL document CHEMBL1152580, “Toward establishing structure-activity relationships for oxygenated coumarins as differentiation inducers of promonocytic leukemic cells” (Bioorg Med Chem, 2009).
